Laboratory results from the EternaBench riboswitch data.

System: MS2 coat protein
Test: apparent Kd, MS2 coat protein; higher = weaker binding; RNA-MaP array; FMN 200 µM where present
How it was run: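 Stalled E. coli RNA polymerase produced the designs on Illumina sequencing-chip clusters. SNAP-549-labelled MS2 coat protein was added from 0.7 or 1.5 nM, doubling to 3 µM, without and then with constant ligand, in 100 mM Tris-HCl pH 7.5, 80 mM KCl, 4 mM MgCl2, BSA, DTT, yeast tRNA and Tween-20. The apparent Kd is the median of filtered per-cluster fits of green signal normalised to red-channel RNA signal and control-cluster median Fmax.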

[1] = designed as: ON switch for flavin mononucleotide, no ligand
[2] = ligand present: flavin mononucleotide, designed as: ON switch for flavin mononucleotide
[3] = designed as: OFF switch for flavin mononucleotide, no ligand
[4] = ligand present: flavin mononucleotide, designed as: OFF switch for flavin mononucleotide

Row | Sequence | apparent Kd [1] | apparent Kd [2] | apparent Kd [3] | apparent Kd [4]
1 | AGCUACGUUUCGUAGCAGCUAGGUGAGGAUAUUCAAUUUUUCACAUGAGGAUCACCCAUGUAUGUGAAGAAGGCGCCUAGAAAC | 10.8 nM | 5.07 nM | – | –
2 | AAUUAUUAUUGAGGAUAUCGUAUUGAAACAAUACGAGAAGGCGGAAUAAACAUGAGGAUCACCCAUGUGAGCCUGAUGCUUAUG | – | – | 25 nM | 36.1 nM
3 | UUUUUCUGCUGAGGAUAUUGCUCGUGCGUACAUGAGGAUCACCCAUGUGUCUUGAUCCUCUUCUGCAAGAAGGCAGCUCUCUCU | – | – | 403 nM | 155 nM
4 | AACCACCGCACGGACACGUCGAGUCAGGAUAUACAUGAGGAUCACCCAUGUGAAGGCCGGCUCAUGUAGAAGGGACAGGCGUUG | – | – | 11.4 nM | 15.7 nM
5 | AAGACACAUGAGGAUCACCCAUGUUAGGAUAUACGCAUGCAUGCAUGCAUGCAUGCAAGUAGAAGGAACCAUGC | – | – | 30.5 nM | 30.6 nM
6 | CAGCGGGUCUUCAGGGUAAUGAACAUGAGGAUCACCCAUGUGCAGGAUAUGACGGAUCCGCACCGUCAGAAGGGCACUAAGUGA | – | – | 26.7 nM | 32.5 nM
7 | CGGGUCUGAGGAUAUCCAUCUUCAUACAUGAGGAUCACCCAUGUUUACCUUUGGGUUCCUGGAGAAGGCAGUUUUC | – | – | 74.9 nM | 78.4 nM
8 | UUUUAACAUGAGGAUCACCCAUGUGAGGAUAUCGAAAUUUAUAUUUAUAUUUAUAAAACGAGAAGGCACAUUUU | – | – | 103 nM | 119 nM
9 | GUCAGCUCGUGAGGAUAUACAUGUGCUGGAUACAGCACUAUUAAGAUCACAUGAGGAUCACCCAUGUAGAAGGCACGAGCUGAU | – | – | 49.5 nM | 643 nM
10 | AUAUUCUAGAUAGGAUAUACUGAGGUUGAAUGGGUAGAAGGAUCGUGAGAGUGGACUACAUGAGGAUCACCCAUGUUGUUUAUU | 61.6 nM | 59 nM | – | –
11 | GGAUUACAUGAGGAUCACCCAUGUGAGGAUAUCGAUGUCCUCAGUAGAGUGCGGGACUCGAGAAGGCACUUGGA | – | – | 70.1 nM | 95.9 nM
12 | GAUCAACAUGAGGAUCACCCAUGUGAGGAUAUGAUACUAUGUACUUCGGUACAUAGUAUCAGAAGGCAUUAGGA | – | – | 51.8 nM | 39.6 nM
13 | AGUGCUAUGUAGAAGGCAGAUCUGAUUCAGAUCUGAGGAUAUACAUGAGGAUCACCCAUGUUAUGCACCAGCACGAGAGUGCAU | – | – | 20 nM | 98 nM
14 | UUUUUUGUACAAGGAUAUCUAUUAUAUUCACGUCCUACAUGAGGAUCACCCAUGUUAUAUAUUUUAGAGAAGGUGUAUUGUCUG | 31.7 nM | 35.5 nM | – | –
15 | UGUAAUAUUAUAGGAUAUGGUUACGAUACGUAACCAGAAGGGUGAUUAUACUAUAAUCUAUACAUGAGGAUCACCCAUGUUUAU | 205 nM | 110 nM | – | –
16 | UAUUGAUAAUAUUUUAACAUGAGGAUCACCCAUGUCGCUCGACAGGAUAUAUUUUAUUUGUUUAAGUAGAAGGGUCGCAGAUUU | 117 nM | 103 nM | – | –
17 | GCAAAGCCUGACAUGAGGAUCACCCAUGUUAGAUUGUUAUGUCAGGAUAUUGUCUAGACACUAGACAAGAAGGGAUGCUUUGCA | 386 nM | 38.4 nM | – | –
18 | GGUGCGUAUGUGAGGAUAUGCUGGUCCUUGGAUCAGCAGAAGGCACAUGAGGAUCACCCAUGUGGUGUCGUACU | – | – | 282 nM | 26.1 nM
19 | CUAGCCCAGCCCGCCUAGUUCGGGAGAAGGAGGAGACAUGAGGAUCACCCAUGUGGCCUUAUCUCCUAGGAUAUCCCGGCGGGA | – | – | 5.56 nM | 21.6 nM
20 | UUGGCUAAACCUCAGAGUACCACAUGAGGAUCACCCAUGUGGAGAAGGGACUUUGUACCGUUGAGUCAGGAUAUUCAUUGGGUA | – | – | 5.17 nM | 7.35 nM
21 | UGGUACAUGGGAGGAUAUCAUGUAGACACAUGAGGAUCACCCAUGUCGAUGGAGACAUCGGAGAUUGAGAAGGCCCAUGUACCU | 226 nM | 8.3 nM | – | –
22 | AAAACAUGAGGAUCACCCAUGUAUAGAUCGGUUAAUAGAAGUGAGGAUAUGCUUAAAAUAAGGUAGCAGAAGGCACUGGGUACA | 23.9 nM | 25.1 nM | – | –
23 | GUAGCAUACCGAGGAUAUUCAUAUCGUAAUCGAACAUGAGGAUCACCCAUGUGGCGAAAGCCUUGGGAGAAGGCGGAAUGCUAC | 360 nM | 25.9 nM | – | –
24 | UAAAUUUUGUAAGGAUAUACACGAGAUUCAAGUGUAGAAGGUACUUACAUGAGGAUCACCCAUGUAUACAUGGAUCAUAGAUAU | 305 nM | 63.9 nM | – | –

Row | Sequence | apparent Kd [1] | apparent Kd [2] | apparent Kd [3] | apparent Kd [4]
25 | CCAGAGGAGUAGGAUAUAGGCCGCCAUCGGCGCCUAGAAGGGCUCACAUGAGGAUCACCCAUGUGAUGUUAGUU | – | – | 17.5 nM | 20 nM
26 | UUAAAUCAUGUAGGAUAUGCAUGGCGAAGCUACGCAGAAGGACAUGAGGAUCACCCAUGUUAUAGCGUCUGAGUACAGAUGCAA | – | – | 79.6 nM | 268 nM
27 | GGAUCGAGUGUGAGGAUAUACCACUGGAUACAGUGGUAGAAGGCACAUGAGGAUCACCCAUGUCUCUACGAUCC | – | – | 16.1 nM | 51.8 nM
28 | CUUAUGUAAGGAUAUCAGUAGUAAAAAAAUAAAAUUACUACUGAGAAGGUACAUGAGGAUCACCCAUGUCUUUC | – | – | 113 nM | 50.5 nM
29 | CUAUUGGUAACAGGAUAUAUGAGUCCUACAUGAGGAUCACCCAUGUAGGUGAUCUAACGAGAUUAGUAGAAGGGUUACCAAUAG | 16.9 nM | 8.34 nM | – | –
30 | UGCUACGUUUCGUAGCAGUGUCAUCGAGAAGGCCCUGACAUGAGGAUCACCCAUGUUGUUACAUGGGAGGAUAUCGAUGAUACA | – | 5.16 nM | – | –
31 | CAGCACUGUCGAGAGGAUAUGCGGUGAUGGACAUGAGGAUCACCCAUGUUAGCGACAGCAUCACGGCAGAAGGCUCUGCUGCUGC | 59.4 nM | 16.9 nM | – | –
32 | GUGGAACAUGAGGAUCACCCAUGUGAGGAUAUAGGUUUUUGGGAAAAACUAGGAGAAACUAGAAGGCGCAAGAA | – | – | 29.4 nM | 27.6 nM
33 | ACAAGAUCAGGAUAUACAUGAGGAUCACCCAUGUAUAUCAAAAAAGGGCCUUCUACAUGUAGAAGGGAUCUUGU | – | – | 13.1 nM | 12.1 nM
34 | GCAUCCAAAGUGAGGAUAUACCUCUGGAUACAUAGGUAGAAGGCACAUGAGGAUCACCCAUGUUCCUAGGAUGC | – | – | 31.6 nM | 43.1 nM
35 | GUGUACGGAGGAUAUGCUGGAAUCUAGCGAAGCUAGGUUCCACAUGAGGAUCACCCAUGUAGAAGGCUGUACAC | – | – | 24.8 nM | 14.2 nM
36 | CAAAACUGAGGAUAUACAUGAGGAUCACCCAUGUCCAAGGUCCUGGGCGGAUGCUGCUGUAGAAGGCGGAAAGA | – | – | 22.4 nM | 32.4 nM
37 | GUCAGCUCGUGAGGAUAUACAUCACUGCUUCGGCAGUGUAUUAAGAGCACAUGAGGAUCACCCAUGUAGAAGGCACGAGCUGAU | – | – | 16.3 nM | 24.1 nM
38 | CCACGUCCCAUUAACAUGAGGAUCACCCAUGUCAAAAGACAUGAGGAUAUGGUACCUAAUUGGUACCAGAAGGCAUGGACGUGG | 691 nM | 114 nM | – | –
39 | AUUAUGUUAGGAUAUGCUUAUGGUGGAUAAUCAGAUAUGAUGCAGAAGGGACAUGAGGAUCACCCAUGUACUGU | – | – | 20.8 nM | 23.6 nM
40 | UCAUUUUCCACAGGAUAUAUUCAUAUACAGUUGUUUGGCUCUUACAUGUUAGUAGAAGGGUGCAACAUGAGGAUCACCCAUGUA | 362 nM | 186 nM | – | –
41 | UGUCCACAUGAGGAUCACCCAUGUGAGGAUAUCCAUAAACACAUCGUAUGUGUAUUAUGGAGAAGGCACACACA | – | – | 16.1 nM | 21.9 nM
42 | AGCAUGCUAGGAUAUACGAAACAUUAGGGUUCGUCGUAUGAACAUGAGGAUCACCCAUGUAGAAGGAGCGUGCA | – | – | 18 nM | 36.2 nM
43 | UAGGUACAUGAGGAUCACCCAUGUGAGGAUAUAGAUGAAGAUUGCGAGAGGGAGAGGACUAGAAGGCACAGUGG | – | – | 33.3 nM | 36.8 nM
44 | GUCAGCUCGUGAGGAUAUACAUGUGCUGGAGACAGCACUAAUUAAUUCACAUGAGGAUCACCCAUGUAGAAGGCACGAGCUGAU | – | – | 16.2 nM | 19.6 nM
45 | AAAAAAAAAAGUCAGGAUAUACAAAUUUUUACAUGAGGAUCACCCAUGUUAAGGAAAAAAAAAAAGUAGAAGGGACAAAAAAAAAA | 27.3 nM | 17.6 nM | – | –
46 | AAAAAGUGAGGAUAUACGAAAAAAAAAAAAAAAAAAGGUGAACAUGAGGAUCACCCAUGUAGAAGGCACAAAAA | – | – | 311 nM | 243 nM
47 | AGCGGCGCGGGCCACCGCAGGACCAGAAGGACAUGAGGAUCACCCAUGUAGCAGAACAGGGCGGUGUAGGAUAUGGCAGGCUCG | – | – | 22.5 nM | 51.6 nM
48 | ACAUGAUACAAGAAGGAUGUAUUAGAUUUGAUCAUAGGAUAUUGUUAUAUUGUUUACUCUAAUAACAUGAGGAUCACCCAUGUA | 10.7 nM | 7.53 nM | – | –
